Published values of several laboratories.
Compare with care: the assays were run in different laboratories.
Target: Mitogen-activated protein kinase 15 (MAPK15, Homo sapiens, UniProt Q8TD08)
Residues used in one study (Q8TD08 1-544): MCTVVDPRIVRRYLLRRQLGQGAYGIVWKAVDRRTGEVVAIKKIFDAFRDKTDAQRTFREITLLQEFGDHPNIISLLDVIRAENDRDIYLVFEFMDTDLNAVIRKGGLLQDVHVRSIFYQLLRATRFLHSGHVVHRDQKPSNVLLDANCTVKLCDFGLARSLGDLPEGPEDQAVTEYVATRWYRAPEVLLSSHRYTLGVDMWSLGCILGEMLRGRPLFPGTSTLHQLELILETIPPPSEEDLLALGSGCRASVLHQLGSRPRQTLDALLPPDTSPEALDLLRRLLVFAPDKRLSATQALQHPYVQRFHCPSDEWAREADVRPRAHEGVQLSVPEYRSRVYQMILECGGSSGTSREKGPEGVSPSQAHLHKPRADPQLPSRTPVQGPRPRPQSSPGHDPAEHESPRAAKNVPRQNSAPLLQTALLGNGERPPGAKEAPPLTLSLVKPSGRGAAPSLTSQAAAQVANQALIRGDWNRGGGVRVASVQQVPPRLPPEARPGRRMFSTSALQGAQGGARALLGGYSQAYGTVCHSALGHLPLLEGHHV

Compound | observed | action | technique | concentration | measurement | value
Nc1nc(Nc2ccccc2)sc1C(=O)c1c(F)cccc1F | enzyme activity | inhibitor |  | 10 µM | remaining activity | 14%
Cc1sc(C(=O)NC2COC2)cc1-n1cc(NC(=O)Nc2c(F)cccc2Cl)cn1 | enzyme activity | inhibitor |  | 10 µM | remaining activity | 103%
CO[C@@H](C)c1c(Nc2ccc([C@@H](N(C)C(=O)C3CCS(=O)(=O)CC3)C(F)(F)F)cc2)cnc2cc(Cl)nn12 | cell-free assay |  | competition with immobilised ligand | 1 µM | remaining binding | 81%
O=C(Nc1cnn(-c2csc(C(=O)NC3COC3)c2)c1)Nc1ccccc1Cl | enzyme activity | inhibitor |  | 5 µM | remaining activity | 140%
FC(F)(F)Oc1cccc(-c2cnc3ccc(-c4ccncc4)nn23)c1 | enzyme activity | inhibitor | radiometric | 1 µM | activity vs control | 29%
Cn1c(=O)n(-c2ccc(C(C)(C)C#N)cc2)c2c3cc(-c4cnc5ccccc5c4)ccc3ncc21 | enzyme activity | inhibitor |  | 10 µM | remaining activity | 94%
CCC(=N\O)/C(C)=C/c1ccc(F)cc1 | cell-free assay |  | competition with immobilised ligand | 1 µM | remaining binding | 95%
CC(C)(C)c1nc(-c2cccc(NS(=O)(=O)c3c(F)cccc3F)c2F)c(-c2ccnc(N)n2)s1 | enzyme activity | inhibitor | radiometric | 1 µM | remaining activity | 80%
Nc1ncnc2occ(-c3ccc(NC(=O)Nc4cc(C(F)(F)F)ccc4F)cc3)c12 | cell-free assay | inhibitor |  | 20 µM | remaining signal | 0.1%
Cn1cnc(Br)c1C1=CN(c2ncnc3[nH]cnc23)CCS1 | enzyme activity | inhibitor | radiometric | 50 nM | inhibition | 17.1%
CS(=O)(=O)c1cc(C2(NC(=O)c3cncc4c3cnn4-c3ccc(F)cc3)CC2)ccn1 | cell-free assay |  | competition with immobilised ligand | 1 µM | remaining binding | 100%
COc1cc(Nc2cnc(C#N)c(O[C@H](C)CN(C)C)n2)ncc1-c1cnn(C)c1 | enzyme activity | inhibitor | radiometric | 1 µM | remaining activity | 101%
N#CC1(c2ccccn2)CCN(Cc2cc(C(=O)N3CCCC3)c(=O)n3ccccc23)CC1 | cell-free assay |  | competition with immobilised ligand | 1 µM | remaining binding | 92%
Cc1ccc(C(=O)Nc2ccc(CN3CCN(C)CC3)c(C(F)(F)F)c2)cc1C#Cc1cnc2cccnn12 | enzyme activity | inhibitor |  | 23.5 nM | remaining activity | 77%
